According to ChEMBL document CHEMBL3997774, “Identification of Picrasidine C as a Subtype-Selective PPARα Agonist” (J Nat Prod, 2016):
Activity calls are given as the source filed them. The calls are words filed in the database; no cut-off is given here.

How the values were obtained:
Assay type in all cases: cell-based
[1] = target: T1, Peroxisome proliferator-activated receptor alpha (Homo sapiens) (UniProt Q07869); assay: Agonist activity at GAL4-DBD fused human PPARalpha-LBD (159 to 468 residues) expressed in human HepG2 cells at 10 uM after 24 hrs by dual luciferase reporter gene based mammalian one hybrid assay relative to control
T1 sequence (whole entry): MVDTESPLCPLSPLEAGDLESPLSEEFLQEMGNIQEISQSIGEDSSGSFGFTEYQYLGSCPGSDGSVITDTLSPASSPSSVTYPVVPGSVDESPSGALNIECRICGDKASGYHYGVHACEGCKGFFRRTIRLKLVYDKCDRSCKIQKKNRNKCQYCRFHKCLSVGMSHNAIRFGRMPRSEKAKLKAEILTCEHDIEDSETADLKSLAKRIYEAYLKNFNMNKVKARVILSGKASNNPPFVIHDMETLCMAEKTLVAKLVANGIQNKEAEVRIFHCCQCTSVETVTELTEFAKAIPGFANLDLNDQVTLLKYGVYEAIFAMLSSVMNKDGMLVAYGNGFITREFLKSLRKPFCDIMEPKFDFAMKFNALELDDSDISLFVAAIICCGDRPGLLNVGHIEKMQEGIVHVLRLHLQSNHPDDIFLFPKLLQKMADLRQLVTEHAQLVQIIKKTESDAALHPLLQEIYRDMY
How it was run: (§1)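 HepG2 cells (DMEM, 10% FBS) transfected with GAL4-DBD/human PPAR-LBD expression vector (0.05 μg), GALRE-luc reporter (0.1 μg) and pGL4.74 Renilla (0.01 μg). After overnight incubation, 0.1–20 μM compound or 0.1% DMSO for 24 h. Dual-luciferase readout, firefly normalized to Renilla. Fold activation over solvent, four independent transfections (mean ± SD, n = 4).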

[2] = target: T1, Peroxisome proliferator-activated receptor alpha (Homo sapiens); assay: Agonist activity at PPARalpha in human THP1 cells assessed as induction of ABCA1 mRNA expression after 24 hrs by RT-qPCR analysis
How it was run: (§2)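 THP-1 cells (RPMI-1640, 10% FBS) differentiated with 200 nM PMA for 48 h, then treated 24 h with compound (1, 10, 20 μM; reference 50 μM) or 0.1% DMSO. Total RNA extracted, reverse transcribed. SYBR qPCR, 40 cycles (98 °C 5 s, 55 °C 20 s, 72 °C 30 s). Normalized to β-actin mRNA. Fold over solvent, n = 4 (mean ± SD).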

[3] = target: T1, Peroxisome proliferator-activated receptor alpha (Homo sapiens); assay: Agonist activity at PPARalpha in human THP1 cells assessed as induction of CPT-1 mRNA expression after 24 hrs by RT-qPCR analysis; how it was run: as §2
THP-1 = assay: Cytotoxicity against PMA-differentiated human THP1 cells assessed as reduction in cell viability at 10 uM after 24 hrs by MTS assay; conditions: thp-1, 24 h
HepG2 = assay: Cytotoxicity against human HepG2 cells assessed as reduction in cell viability at 10 uM after 24 hrs by MTS assay; conditions: hepg2, 24 h
[4] = target: T2, Peroxisome proliferator-activated receptor delta (Homo sapiens) (UniProt Q03181); assay: Antagonist activity at GAL4-DBD fused human PPARbeta/delta-LBD (136 to 441 residues) expressed in human HepG2 cells assessed as inhibition of GW0742-induced receptor activation at 10 uM by luciferase reporter gene based mammalian one hybrid assay
T2 sequence (whole entry): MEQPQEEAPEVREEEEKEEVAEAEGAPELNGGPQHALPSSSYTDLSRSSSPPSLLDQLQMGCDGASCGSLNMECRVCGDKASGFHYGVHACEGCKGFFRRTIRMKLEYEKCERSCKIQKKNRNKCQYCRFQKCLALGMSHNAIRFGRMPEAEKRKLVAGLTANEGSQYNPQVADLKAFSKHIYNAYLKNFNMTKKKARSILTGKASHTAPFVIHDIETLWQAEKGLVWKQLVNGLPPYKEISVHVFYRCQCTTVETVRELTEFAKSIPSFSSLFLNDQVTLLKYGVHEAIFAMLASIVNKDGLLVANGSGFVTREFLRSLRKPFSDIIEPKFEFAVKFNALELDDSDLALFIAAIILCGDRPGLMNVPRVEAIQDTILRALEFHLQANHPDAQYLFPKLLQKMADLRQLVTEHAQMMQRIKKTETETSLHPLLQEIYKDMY
How it was run: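 HepG2 cells transfected with GAL4/PPARβ/δ-LBD vector (0.05 μg), GALRE-luc (0.1 μg) and pGL4.74 (0.01 μg). Treated 24 h with 10 μM compound, 10 μM GW0742, or both together, vs 0.1% DMSO. Dual-luciferase, Renilla-normalized. Fold over solvent, four transfections (mean ± SD, n = 4).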

[5] = target: T1, Peroxisome proliferator-activated receptor alpha (Homo sapiens); assay: Agonist activity at PPARalpha in human THP1 cells assessed as induction of ABCA1 mRNA expression at 20 uM in presence of MK-886 after 24 hrs by RT-qPCR analysis
How it was run: (§3)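 PMA-differentiated THP-1 cells (200 nM, 48 h) pretreated 1 h with MK-886 (200 μM), then given compound or 0.1% DMSO for 24 h. Target mRNA measured by SYBR RT-qPCR and normalized to β-actin. Fold induction over solvent, four experiments (mean ± SD, n = 4).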

[6] = target: T3, Peroxisome proliferator-activated receptor delta (Homo sapiens, UniProt Q03181); assay: Agonist activity at GAL4-DBD fused human PPARbeta/delta-LBD (136 to 441 residues) expressed in human HepG2 cells at 0.1 to 20 uM after 24 hrs by luciferase reporter gene based mammalian one hybrid assay relative to control; how it was run: as §1
T3 sequence (Q03181 whole entry): T2 sequence (whole entry)

[7] = target: T1, Peroxisome proliferator-activated receptor alpha (Homo sapiens); assay: Agonist activity at PPARalpha in human THP1 cells assessed as induction of PPARalpha mRNA expression at 20 uM in presence of MK-886 after 24 hrs by RT-qPCR analysis; how it was run: as §3
[8] = target: T1, Peroxisome proliferator-activated receptor alpha (Homo sapiens); assay: Agonist activity at PPARalpha in human THP1 cells assessed as induction of PPARalpha mRNA expression after 24 hrs by RT-qPCR analysis; how it was run: as §2
[9] = target: T1, Peroxisome proliferator-activated receptor alpha (Homo sapiens); assay: Agonist activity at PPARalpha in human THP1 cells assessed as induction of CPT-1 mRNA expression at 20 uM in presence of MK-886 after 24 hrs by RT-qPCR analysis; how it was run: as §3
[10] = target: T1, Peroxisome proliferator-activated receptor alpha (Homo sapiens); assay: Agonist activity at GAL4-DBD fused human PPARalpha-LBD (159 to 468 residues) expressed in human HepG2 cells after 24 hrs by dual luciferase reporter gene based mammalian one hybrid assay relative to control; how it was run: as §1
[11] = target: T1, Peroxisome proliferator-activated receptor alpha (Homo sapiens); assay: Agonist activity at full length human N-terminal Myc-tagged PPARalpha expressed in human HepG2 cells coexpressing RXRalpha assessed as transcriptional activation of PPRE at 10 uM incubated for 24 hrs by dual luciferase reporter gene assay
How it was run: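 HepG2 cells co-transfected with PPRE-luc reporter (0.1 μg), PPARα and RXRα expression vectors (0.05 μg each) and pGL4.74 (0.01 μg). Treated 24 h with test compound or 0.1% DMSO. Dual-luciferase readout, firefly/Renilla. Fold activation over solvent, four independent transfections (mean ± SD, n = 4).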

[12] = target: T1, Peroxisome proliferator-activated receptor alpha (Homo sapiens); assay: Agonist activity at PPARalpha in human THP1 cells assessed as induction of PDK4 mRNA expression at 20 uM in presence of MK-886 after 24 hrs by RT-qPCR analysis; how it was run: as §3
[13] = target: T1, Peroxisome proliferator-activated receptor alpha (Homo sapiens); assay: Agonist activity at PPARalpha in human THP1 cells assessed as induction of PDK4 mRNA expression after 24 hrs by RT-qPCR analysis; how it was run: as §2
[14] = target: T4, Peroxisome proliferator-activated receptor gamma (Homo sapiens, UniProt P37231); assay: Agonist activity at GAL4-DBD fused human PPARgamma-LBD (157 to 475 residues) expressed in human HepG2 cells at 0.1 to 20 uM after 24 hrs by luciferase reporter gene based mammalian one hybrid assay relative to control; how it was run: as §1
T4 sequence (P37231 whole entry): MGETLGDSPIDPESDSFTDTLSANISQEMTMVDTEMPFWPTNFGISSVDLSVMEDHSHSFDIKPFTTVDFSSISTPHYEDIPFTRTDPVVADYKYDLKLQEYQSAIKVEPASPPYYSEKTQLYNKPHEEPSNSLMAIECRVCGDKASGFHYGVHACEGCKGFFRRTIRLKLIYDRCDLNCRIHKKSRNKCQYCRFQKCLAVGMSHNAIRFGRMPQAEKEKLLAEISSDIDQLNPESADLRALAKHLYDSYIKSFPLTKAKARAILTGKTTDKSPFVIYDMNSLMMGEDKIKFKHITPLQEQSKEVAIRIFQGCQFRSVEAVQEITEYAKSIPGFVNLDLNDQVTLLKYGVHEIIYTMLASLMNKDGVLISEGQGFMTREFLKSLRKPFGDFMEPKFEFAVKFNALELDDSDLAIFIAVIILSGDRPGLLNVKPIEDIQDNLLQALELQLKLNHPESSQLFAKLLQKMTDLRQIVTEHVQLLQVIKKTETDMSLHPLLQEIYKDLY

| SMILES | Activity [1] | Activity [2] | Activity [3] | Activity (THP-1) | Activity (HepG2) | inhibition [4] | Activity [5] | Activity [6] | Activity [7] | Activity [8] | Activity [9] | Activity [10] | Activity [11] | Activity [12] | Activity [13] | Activity [14] |
| --- | --- | --- | --- | --- | --- | --- | --- | --- | --- | --- | --- | --- | --- | --- | --- | --- |
| Cc1cccc(Nc2cc(Cl)nc(SCC(=O)O)n2)c1C | Active | – | – | – | – | – | – | – | – | – | – | – | – | – | – | – |
| COc1cccc2c1[nH]c1c(CCC(OC)C(=O)c3nccc4c3[nH]c3ccccc34)ncc(OC)c12 (configuration not stated) [PICRASIDINE C] | Active | Dose-dependent effect | Dose-dependent effect | Non-Toxic | Non-Toxic | inactive | inactive | Not Active | inactive | Dose-dependent effect | inactive | Dose-dependent effect | Active | inactive | Dose-dependent effect | Not Active |
